pIC50: −log10 of the molar value. Activity calls are given as the source filed them. No cut-off for these calls is given here.
Assays:
[1] = molecular target: T1, Androgen receptor (Homo sapiens) (UniProt P10275); assay: Antagonist activity at androgen receptor in human PC3 cells assessed as increase in Maspin promoter activity at 5 uM by luciferase reporter gene assay; assay type: functional, cell-based; conditions: PC-3
T1 sequence (whole entry): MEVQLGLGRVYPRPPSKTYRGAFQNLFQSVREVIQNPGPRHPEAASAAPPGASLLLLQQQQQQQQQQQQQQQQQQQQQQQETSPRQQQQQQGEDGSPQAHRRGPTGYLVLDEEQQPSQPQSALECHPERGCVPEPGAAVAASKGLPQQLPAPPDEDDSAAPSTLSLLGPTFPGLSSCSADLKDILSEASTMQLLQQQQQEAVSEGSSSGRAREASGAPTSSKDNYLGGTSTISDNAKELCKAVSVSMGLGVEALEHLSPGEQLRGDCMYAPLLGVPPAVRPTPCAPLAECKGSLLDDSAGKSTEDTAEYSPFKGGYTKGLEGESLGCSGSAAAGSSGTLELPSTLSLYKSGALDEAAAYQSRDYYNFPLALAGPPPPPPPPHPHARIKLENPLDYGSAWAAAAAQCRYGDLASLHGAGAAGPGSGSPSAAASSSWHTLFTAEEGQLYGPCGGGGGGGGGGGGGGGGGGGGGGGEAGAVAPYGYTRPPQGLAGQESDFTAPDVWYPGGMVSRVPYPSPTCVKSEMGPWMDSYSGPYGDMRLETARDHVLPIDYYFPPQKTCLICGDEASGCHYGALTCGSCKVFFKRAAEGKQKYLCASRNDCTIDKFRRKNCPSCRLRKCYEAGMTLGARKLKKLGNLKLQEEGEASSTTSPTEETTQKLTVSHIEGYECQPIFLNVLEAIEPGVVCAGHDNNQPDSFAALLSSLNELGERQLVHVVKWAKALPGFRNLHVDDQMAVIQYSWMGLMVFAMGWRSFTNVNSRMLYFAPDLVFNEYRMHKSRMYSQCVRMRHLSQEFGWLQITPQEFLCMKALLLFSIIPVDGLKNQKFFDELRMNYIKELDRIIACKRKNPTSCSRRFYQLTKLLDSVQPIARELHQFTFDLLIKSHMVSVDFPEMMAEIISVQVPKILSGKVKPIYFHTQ
Outline: (§1)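 PC-3 cells were transfected with maspin-luc, with or without cotransfected AR. Cells were exposed to DMSO vehicle or compound at 2.5 and 5 μM. Luciferase activity was measured in triplicate.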

[2] = molecular target: T1, Androgen receptor (Homo sapiens); assay: Antagonist activity at androgen receptor in human LNCaP cells assessed as increase in Maspin protein expression at 1 to 5 uM incubated for 24 hrs by Western blotting
CWR22R = assay: Cytotoxicity against human 22Rv1 cells incubated for 72 hrs by MTT assay; assay type: functional, cell-based; conditions: 22Rv1, 72 h
Outline: (§2)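 MTT assay run across a panel of prostate cancer cell lines.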

[3] = molecular target: T1, Androgen receptor (Homo sapiens); assay: Antagonist activity at androgen receptor in human LNCaP cells assessed as increase in Maspin promoter activity by luciferase reporter gene assay; assay type: functional, cell-based
Outline: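 LNCaP cells carrying a maspin promoter-luciferase reporter were treated with compound and read by luciferase activity, in triplicate.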

LNCaP [4] = assay: Induction of apoptosis in human LNCAP cells assessed as caspase-3 activation incubated for 24 hrs by Western blotting; assay type: functional, cell-based
Outline: (§3)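 LNCaP cells in complete medium were exposed to DMSO or compound at 1, 2.5 and 5 μM for 24 h. Western blot measured AR, maspin, caspase-3 activation and PARP cleavage, with β-actin as loading control.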

LNCaP [5] = assay: Induction of apoptosis in human LNCAP cells assessed as PARP cleavage activation incubated for 24 hrs by Western blotting; assay type: functional, cell-based; outline: as §3
PC-3 [6] = assay: Effect on in Maspin expression in human PC3 cells deficient in wild type androgen receptor at 5 uM by luciferase reporter gene assay; assay type: functional, cell-based; outline: as §1
[7] = molecular target: T1, Androgen receptor (Homo sapiens); assay: Antagonist activity at androgen receptor in human PC3 cells assessed as increase in Maspin promoter activity at 2.5 uM by luciferase reporter gene assay; assay type: functional, cell-based; conditions: PC-3; outline: as §1
[8] = molecular target: T1, Androgen receptor (Homo sapiens); assay: Antagonist activity at androgen receptor in human LNCaP cells assessed as reduction in DHT-induced PSA expression by luciferase reporter gene assay; assay type: functional, cell-based
Outline: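 LNCaP cells carrying a PSA-luc reporter were treated with compound at 1 and 2.5 μM in the presence of 1 nM DHT. Fold suppression was calculated relative to 1 nM DHT alone. Run in triplicate.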

PC-3 [9] = assay: Effect on in Maspin expression in human PC3 cells deficient in wild type androgen receptor at 2.5 uM by luciferase reporter gene assay; assay type: functional, cell-based; outline: as §1
PC-3 [10] = assay: Cytotoxicity against human PC3 cells incubated for 72 hrs by MTT assay; assay type: functional, cell-based; conditions: PC-3, 72 h; outline: as §2
LNCaP [11] = assay: Cytotoxicity against human LNCAP cells incubated for 72 hrs by MTT assay; assay type: functional, cell-based; outline: as §2
LNCaP [12] = assay: Reduction in androgen receptor protein expression in human LNCAP cells incubated for 24 hrs by Western blotting; assay type: functional, cell-based; outline: as §3
[13] = Cytotoxicity against human C4-2B cells incubated for 72 hrs by MTT assay; assay type: functional, cell-based; conditions: LNCaP C4-2B; outline: as §2
PC-3 [14] = assay: Antagonist activity at androgen receptor ARv7 mutant lacking ligand binding domain expressed in human PC3 cells assessed as reduction in DHT-induced receptor transactivation at 1 uM by luciferase reporter gene assay; assay type: cell-based
Outline: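 AR-v7 (lacks LBD), MMTV-Luc and pRL-TK (Renilla) plasmids transiently transfected into PC-3 cells; cells treated with DMSO vehicle, 0.1 nM DHT, or test compound at 1 μM; transactivation read as luciferase activity (relative luciferase units).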

| SMILES | pIC50 (CWR22R) | Activity [3] | Activity [8] | pIC50 (PC-3 [10]) | pIC50 (LNCaP [11]) | pIC50 [13] | also measured |
| --- | --- | --- | --- | --- | --- | --- | --- |
| Cc1coc2c1C(=O)C(=O)c1c-2ccc2c1CCC(C)(C)C2 | 5.06 | Dose-dependent effect | Dose-dependent effect | 6.05 | 6.15 | 6.30 | Activity [1]: Active; Activity [2]: Active; Activity (LNCaP [4]): Dose-dependent effect; Activity (LNCaP [5]): Dose-dependent effect; Activity (PC-3 [6]): inactive; Activity [7]: Active; Activity (PC-3 [9]): inactive; Activity (LNCaP [12]): Dose-dependent effect |
| Cc1coc2c1C(=O)C(=O)c1c-2ccc2c1COCC2 | 5.82 | – | – | 5.68 | 5.62 | 7.00 | – |
| CC(O)(CS(=O)(=O)c1ccc(F)cc1)C(=O)Nc1ccc(C#N)c(C(F)(F)F)c1 (stereo unspecified) | – | – | – | – | – | – | Activity (PC-3 [14]): inactive |
| Cc1coc2c1C(=O)C(=O)c1c-2ccc2c1CCCCC2 | < 4.70 | – | – | 5.20 | 5.44 | 5.74 | – |
| Cc1coc2c1C(=O)C(=O)c1c-2ccc2c1CCC2(C)C | 5.12 | – | – | 5.62 | 6.00 | 6.40 | – |
| Cc1coc2c1C(=O)C(=O)c1c-2ccc2c1CCC(C)C2 (stereo unspecified) | < 4.70 | – | – | 5.60 | 5.46 | 6.15 | – |
| Cc1coc2c1C(=O)C(=O)c1c-2ccc2c1CCCC2C (stereo unspecified) | 4.93 | – | – | 5.92 | 5.92 | 6.40 | – |
| Cc1coc2c1C(=O)C(=O)c1c-2ccc2c1CC(C)(C)CC2 | 5.49 | Dose-dependent effect | Dose-dependent effect | 5.44 | 5.49 | 5.92 | – |
| Cc1coc2c1C(=O)C(=O)c1c-2ccc2c1CC(C)CC2 (stereo unspecified) | 5.09 | – | – | 5.72 | 5.77 | 6.52 | – |
| Cc1coc2c1C(=O)C(=O)c1c-2ccc2c1CCCC2 | 4.87 | Dose-dependent effect | Dose-dependent effect | 5.92 | 6.22 | 7.00 | – |
